Active and inactive are the calls of the source. No cut-off for these calls is given here.
Tests used:
K562 [1] = experiment: Cell cycle arrest in human K562 cells assessed as accumulation at SubG1 phase at 10 uM after 24 hrs by flow cytometry; type: functional
Method in brief: (§1)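 K-562 cells (RPMI 1640, 10% fetal calf serum, 37 °C, 5% CO2) were exposed for 24 h, then fixed in ice-cold 70% ethanol for 30 min. They were treated with RNase A (1 mg/ml, 37 °C, 30 min) and stained with propidium iodide and Triton X-100 solution for 30 min in the dark. DNA content was read on 10,000 events by flow cytometry, and the sub-G1 region was gated as apoptotic.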

ACHN = experiment: Growth inhibition of human ACHN cells; type: functional
Method in brief: (§2)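 Tested in the NCI in vitro antitumor screening protocol on human tumor lines. The value is the concentration giving 50% reduction in cell growth.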

SNB-75 = experiment: Growth inhibition of human SNB75 cells; type: functional; method in brief: as §2
OVCAR-3 = experiment: Growth inhibition of human OVCAR-3 cells; type: functional; method in brief: as §2
UACC-62 = experiment: Growth inhibition of human UACC62 cells; type: functional; method in brief: as §2
MDA-MB-231 = experiment: Growth inhibition of human MDA-MB-231 cells; type: functional; method in brief: as §2
HCC 2998 = experiment: Growth inhibition of human HCC2998 cells; type: functional; method in brief: as §2
M14 = experiment: Growth inhibition of human M14 cells; type: functional; method in brief: as §2
K562 [2] = experiment: Cell cycle arrest in human K562 cells assessed as accumulation at S phase at 50 uM after 24 hrs by flow cytometry; type: functional; method in brief: as §1
K562 [3] = experiment: Cell cycle arrest in human K562 cells assessed as accumulation at SubG1 phase at 50 uM after 24 hrs by flow cytometry; type: functional; method in brief: as §1
CCRF-CEM = experiment: Growth inhibition of human CCRF-CEM cells; type: functional; method in brief: as §2
HCT-15 = experiment: Growth inhibition of human HCT15 cells; type: functional; method in brief: as §2
K562 [4] = experiment: Cell cycle arrest in human K562 cells assessed as accumulation at G0/G1 phase at 10 uM after 24 hrs by flow cytometry; type: functional; method in brief: as §1
K562 [5] = experiment: Cell cycle arrest in human K562 cells assessed as accumulation at G2/M phase at 10 uM after 24 hrs by flow cytometry; type: functional; method in brief: as §1
K562 [6] = experiment: Growth inhibition of human K562 cells; type: functional; method in brief: as §2
MDA-MB-435 = experiment: Growth inhibition of human MDA-MB-435 cells; type: functional; method in brief: as §2
K562 [7] = experiment: Cell cycle arrest in human K562 cells assessed as accumulation at G2/M phase at 50 uM after 24 hrs by flow cytometry; type: functional; method in brief: as §1
DU-145 = experiment: Growth inhibition of human DU145 cells; type: functional; method in brief: as §2
HOP-62 = experiment: Growth inhibition of human HOP62 cells; type: functional; method in brief: as §2
K562 [8] = experiment: Cell cycle arrest in human K562 cells assessed as accumulation at S phase at 10 uM after 24 hrs by flow cytometry; type: functional; method in brief: as §1
K562 [9] = experiment: Cell cycle arrest in human K562 cells assessed as accumulation at G0/G1 phase at 50 uM after 24 hrs by flow cytometry; type: functional; method in brief: as §1
K562 [10] = experiment: Induction of apoptosis in human K562 cells assessed as increase in caspase-9 activity at 50 uM by colorimetric assay; type: functional, cell-based
Method in brief: (§3)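 Treated K-562 cells (1×10^6 cells/ml) were PBS-washed and lysed on ice for 10 min, and the cytosolic supernatant was cleared at 18,000 g. Protein was measured by BCA. Lysate protein was incubated with caspase-specific colorigenic substrate in 2X reaction buffer with 10 mM DTT at 37 °C for 1 h, and absorbance was read at 405 nm.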

K562 [11] = experiment: Cell cycle arrest in human K562 cells assessed as accumulation at G1 phase at 50 uM after 24 hrs by flow cytometry; type: functional; method in brief: as §1
K562 [12] = experiment: Induction of apoptosis in human K562 cells assessed as increase in caspase-3 activity by colorimetric assay; type: functional, cell-based; method in brief: as §3
K562 [13] = experiment: Induction of apoptosis in human K562 cells assessed as increase in caspase-9 activity at 25 uM by colorimetric assay; type: functional, cell-based; method in brief: as §3
K562 [14] = experiment: Cell cycle arrest in human K562 cells assessed as apoptotic cells at 50 uM after 24 hrs by flow cytometry; type: functional; method in brief: as §1
HeLa = experiment: Induction of microtubule depolymerization in human HeLa cells at 50 uM after 2 hrs by immunocytochemistry; type: functional, cell-based
Method in brief: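 HeLa cells were grown 24 h on coverslips, then treated at 37 °C. They were fixed in 4% paraformaldehyde for 5 min and permeabilized with 0.5% Triton X-100. After blocking with 5% goat serum/1% BSA, cells were stained with anti-ninein and anti-tubulin (45 min, 37 °C), then Alexa-conjugated secondaries and DAPI. Imaging was by confocal microscopy with a 100x objective.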

K562 [15] = experiment: Induction of apoptosis in human K562 cells assessed as upregulation of Bax protein level after 24 hrs by Western blot; type: functional, cell-based
Method in brief: (§4)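 Cells were dosed at several concentrations for 24 h and lysed in Tris-HCl pH 7.5 NP-40 buffer with phosphatase inhibitors. Equal protein was run on SDS-PAGE and transferred to PVDF. Membranes were blocked with 5% nonfat milk in TBST for 1 h, then immunoblotted.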

K562 [16] = experiment: Induction of apoptosis in human K562 cells assessed as cytochrome-C release after 24 hrs by Western blot; type: functional, cell-based; method in brief: as §4
K562 [17] = experiment: Induction of apoptosis in human K562 cells assessed as down-regulation of Bcl2 protein level after 24 hrs by Western blot; type: functional, cell-based; method in brief: as §4
K562 [18] = experiment: Induction of apoptosis in human K562 cells assessed as downregulation of XIAP protein level after 24 hrs by Western blot; type: functional, cell-based; method in brief: as §4
K562 [19] = experiment: Induction of apoptosis in human K562 cells assessed as PARP cleavage after 24 hrs by Western blot; type: functional, cell-based; method in brief: as §4

Row | Structure (SMILES) | Activity (K562 [1]) | GI50 (ACHN) | GI50 (SNB-75) | GI50 (OVCAR-3) | GI50 (UACC-62) | GI50 (MDA-MB-231) | GI50 (HCC 2998) | GI50 (M14) | Activity (K562 [2]) | Activity (K562 [3]) | GI50 (CCRF-CEM) | GI50 (HCT-15) | Activity (K562 [4]) | Activity (K562 [5]) | GI50 (K562 [6]) | GI50 (MDA-MB-435) | Activity (K562 [7]) | GI50 (DU-145) | GI50 (HOP-62) | Activity (K562 [8]) | further results
1 | CSc1ccccc1C#C/C=C\C#Cc1ccccc1N1CCCC1=O | 15.39% | 10.5 µM | 2.34 µM | 1.03 µM | 1.44 µM | 1.19 µM | 1.32 µM | 3 µM | 22.9% | 17.79% | 0.21 µM | 1.53 µM | 49.3% | 51.7% | 0.44 µM | 0.9 µM | 69.4% | 10.1 µM | 5.02 µM | 0% | Activity (K562 [9]): 7.7%
2 | CCC(=O)Nc1ccccc1C#C/C=C\C#Cc1ccccc1C(F)(F)F | 15.3% | 30.1 µM | 4.76 µM | 8.87 µM | 4.04 µM | 7.92 µM | 5.08 µM | 12 µM | 16.1% | 26.11% | 2.75 µM | 4.27 µM | 14.6% | 33.5% | 6.36 µM | 1.92 µM | 82.7% | 40.5 µM | 10 µM | 51.9% | Activity (K562 [9]): 1.2%
3 | CCC(=O)Nc1ccccc1C#C/C=C\C#Cc1ccccc1SC | 9.8% | 4.08 µM | 0.63 µM | 1.79 µM | 1.69 µM | 2.17 µM | 4.19 µM | 1.79 µM | 12.7% | 16.2% | 0.79 µM | 3.35 µM | 22.7% | 35.2% | 2.29 µM | 0.75 µM | 68.5% | 1.93 µM | 2.52 µM | 42.1% | Activity (K562 [9]): 18.7%
4 | Nc1ccccc1C#C/C=C\C#Cc1ccccc1C(F)(F)F |  |  |  |  |  |  |  |  | 19.3% |  |  |  |  |  |  |  | 73.9% |  |  |  | Activity (K562 [10]): Active; Activity (K562 [11]): 6.7%; Activity (K562 [12]): Dose-dependent effect; Activity (K562 [13]): Active; Activity (K562 [14]): 19.4%; Activity (HeLa): Active
5 | O=C1CCCCN1c1ccccc1C#C/C=C\C#Cc1ccccc1C(F)(F)F | 23.9% | 2.67 µM | 1.61 µM | 0.87 µM | 1.44 µM | 1.16 µM | 0.95 µM | 0.9 µM | 0% | 31.57% | 1.56 µM | 1.53 µM | 8.9% | 78.3% | 8.56 µM | 0.6 µM | 59.7% | 1.68 µM | 0.89 µM | 12.9% | Activity (K562 [15]): Dose-dependent effect; Activity (K562 [16]): Dose-dependent effect; Activity (K562 [10]): Active; Activity (K562 [11]): 27.7%; Activity (K562 [12]): Dose-dependent effect; Activity (K562 [13]): Active; Activity (K562 [17]): Dose-dependent effect; Activity (K562 [18]): Dose-dependent effect; Activity (K562 [14]): 51%; Activity (HeLa): Active; Activity (K562 [9]): 40.3%; Activity (K562 [19]): Active
